# Source: PubChem BioAssay
# This is a sample that favours compounds with a hit; in the whole collection about 2.5% have one here.
# JNK3 blocker: JNK3 (human) kinase inhibition; purified JNK3 kinase activity, HTS; P53779; inhibition, % at 8 µM; hit rate 0.61% among 60,000; in the data active means inhibition above about 17%
# Target sequence (P53779 whole entry, looked up): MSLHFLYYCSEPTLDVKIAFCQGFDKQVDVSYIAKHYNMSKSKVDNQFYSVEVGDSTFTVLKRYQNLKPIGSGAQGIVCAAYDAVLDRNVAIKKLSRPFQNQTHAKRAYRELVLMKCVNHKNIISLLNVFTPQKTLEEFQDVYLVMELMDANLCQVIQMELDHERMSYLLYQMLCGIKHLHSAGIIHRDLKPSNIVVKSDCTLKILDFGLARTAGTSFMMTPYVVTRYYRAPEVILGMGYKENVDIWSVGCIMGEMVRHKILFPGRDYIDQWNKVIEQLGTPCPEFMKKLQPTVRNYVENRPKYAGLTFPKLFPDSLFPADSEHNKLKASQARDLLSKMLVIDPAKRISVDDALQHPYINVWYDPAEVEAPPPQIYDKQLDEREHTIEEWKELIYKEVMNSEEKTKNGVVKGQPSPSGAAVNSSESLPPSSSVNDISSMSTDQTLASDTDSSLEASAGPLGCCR
# Jurkat tox 60K: cytotoxicity toward Jurkat cells. hit rate 1.2% among 56,000. Jurkat E6.1 viability, ATP luminescence, 48 h. AID 463. inhibition, % at 4 µM;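 active means inhibition above the mean inhibition of all tested compounds plus 3 SD, cut at about 28% in these data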
# HEK293 NFkB inh: inhibitors of the PMA/ionomycin-induced NF-kB reporter in HEK293 cells | HEK-293 NF-kB luciferase reporter, luminescence | inhibition, % at 3 µM | hit rate 0.21% among 62,000 | AID 465;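 active means inhibition above the mean of all tested compounds plus 3 SD, cut at about 40% in these data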
#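 System: NF-kB luciferase reporter HEK-293 cells | Replication: Single test | Control set: DMSO vs reference inhibitor | Evaluation: % inhibition | Schedule: 1 h pretreatment, 16 h stimulation, 37 °C | Probe or stimulus: PMA with ionomycin | Compound dosing: One dose, 3 µM | Detection: Luciferase luminescence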
# HER2 expr 66K: inhibitors of human Her2 kinase expression; SKBR-3 HER2 protein level, AlphaScreen, 18-24 h; hits give low values; HER2 level % of control, % at 10 µM; hit rate 0.69% among 65,000;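 active means HER2 level under 5% of the carrier-only control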;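 further: lower value means stronger loss of Her2 protein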
# AP ELISA ortho: orthogonal test for alternative complement pathway inhibitors; inhibition, % at 5 µM; AID 1235; Human serum alternative complement pathway, LPS-coated ELISA, C3 deposition; tested in compound mixtures; hit rate 0.08% among 62,000;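 active means inhibition above 30% in each of the two pooled mixtures holding the compound, so the lower value exceeds 30%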
#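 Test system – human serum alternative complement pathway, C3 deposition on LPS-coated wells · Buffer or medium – diluted human serum in Mg2+-EGTA GVB++ · Compound dosing – 5 µM each compound, pools of ten, 50 µM per pool · Schedule – 1 h serum-compound exposure at 37 °C · Measured by – Anti-C3 ELISA, OD 450 nm · Read-out basis – percent inhibition of C3 deposition onto LPS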
# Hsp90 block: displaces geldanamycin probe from tumor Hsp90; NCI-N417 lysate Hsp90, Cy3B-geldanamycin FP displacement; hit rate 0.35% among 64,000; inhibition, % at 30 µM; P07900;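 active means inhibition above 50%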
# Numbers stand for hits; – = inactive; · = no result shown.
SMILES,JNK3 blocker,Jurkat tox 60K,HEK293 NFkB inh,HER2 expr 66K,AP ELISA ortho,Hsp90 block
Cc1nn(Cc2c(Cl)cccc2Cl)c(C)c1NC(=O)c1cc(C(C)C)on1,–,45,44,–,–,–
CC(=O)Nc1ccccc1OCC(=O)c1cc(C)n(Cc2cccs2)c1C,–,100.2,54.6,–,–,–
O=C1O/C(=C/Br)CCC1c1cccc2ccccc12 (stereo unspecified),·,·,·,·,·,–
COc1cc(NC(=O)c2ccc3c(c2)OCO3)ccc1NC(=O)C(C)C,–,98.4,–,–,–,–
Cn1c(SC2=CS(=O)(=O)c3ccccc32)nc2ccccc21,–,73.1,–,-22.1,–,–
O=C(CCn1cnc2ccccc2c1=O)Nc1ccc(S(=O)(=O)N2CCCCC2)cc1,20.2,–,–,–,–,–
CCCCCCn1c2c(c(=N)c3c1CCC3)CCC2,–,91.0,–,–,–,–
Cc1ccc(S(=O)(=O)N2CCN(C(=O)N3CCOCC3)C2C)cc1 (stereo unspecified),–,–,–,-30.0,–,–
CCCCCCCCCCCCCCCCOCC(COCC(F)(F)F)OP(=O)(O)OCO (stereo unspecified),·,·,·,·,·,–
Cc1cc(C)n(-c2c(F)c(F)c(CN3CCCCC3)c(F)c2F)n1,–,·,·,–,·,–
O=C(O)CCc1n[nH]c(=S)[nH]c1=O,–,–,–,–,–,–
CCC(C)[C@@H](NC(=O)OC(C)(C)C)c1nnc(S(=O)(=O)Cc2cccc(C)c2)o1 (stereo partly specified),–,–,–,-17,–,–
Cc1cc(C)c(S(=O)(=O)Nc2ccc(OCC(=O)O)cc2)c(C)c1,–,–,–,–,–,–
O=C1CC(Sc2nnc(-c3ccccc3O)o2)C(=O)N1c1ccccc1 (stereo unspecified),–,–,–,-12.7,–,–
O=c1cc(O)cc(/C=C/c2ccc(O)c(O)c2)o1,·,·,·,·,·,83
CCSc1nnc2c(n1)OC(c1ccc(C(=O)O)cc1)N(C(C)=O)c1ccccc1-2 (stereo unspecified),–,–,–,–,–,89
Cc1nn(C(C)C(=O)O)c(=O)c2c1sc1ccccc12 (stereo unspecified),21,–,–,–,–,–
CN(Cc1cc2ccccc2[nH]c1=O)C(=O)C1CCCCC1,–,–,–,–,–,–
CCC(C)C(NCc1cccc(C)c1)C(=O)O (stereo unspecified),·,·,–,–,–,–
COCCn1cnnc1SCC(=O)c1ccc(S(=O)(=O)N2CCCC2)cc1,–,–,–,–,–,–
CCOc1cc(C#N)c(NC(=O)c2cccnc2)cc1OCC,–,72,–,–,–,–
CCC(=O)N1c2ccc(S(=O)(=O)CCC(=O)N3CCn4c3nc3ccccc34)cc2CC1C (stereo unspecified),–,–,–,-15,–,–
O=C(NCC(c1cccnc1)N1CCN(c2ccccc2)CC1)c1ccco1 (stereo unspecified),–,–,–,–,·,–
O=C(NC1CCCCC1)c1cccnc1C(=O)O,–,–,–,–,–,–
COc1ccc(C2/C(=C(/O)c3ccccc3)C(=O)C(=O)N2CC(C)O)c(OC)c1 (stereo unspecified),–,–,–,–,–,–
SMILES,JNK3 blocker,Jurkat tox 60K,HEK293 NFkB inh,HER2 expr 66K,AP ELISA ortho,Hsp90 block
Cc1cc(NC(=O)c2sccc2C)n(-c2cccc(Cl)c2)n1,–,–,–,–,–,–
CCn1c2ccccc2c2cc(C3C(C#N)=C(N)Oc4n[nH]c(COC)c43)ccc21 (stereo unspecified),–,–,–,-24,–,–
Cc1ccc(NS(=O)(=O)c2cc(C(=O)N3CCOCC3)ccc2C)cc1,–,–,–,·,–,–
CC(C)(C)OC(=O)N[C@@H](Cc1ccccc1)c1nnc(SCC(=O)O)o1,–,–,–,–,–,–
N[C@@H](COP(=O)(O)O)C(=O)O,·,·,·,·,·,–
Cc1c(-c2cccs2)[n+](=O)c2c(n1[O-])CCCC2,–,·,·,-31,·,–
CC(C)(C)OC(=O)n1ccc2c(NCCCN)ncnc21,·,·,·,·,·,–
CCCCC(=O)Nc1ccc(NC(=O)c2ccc3c(c2)OCO3)cc1OC,–,–,–,–,–,–
Nc1nc(Cl)nc2c1ncn2[C@@H]1O[C@H](COP(=O)(O)OP(=O)(O)OP(=O)(O)O)[C@H](O)C1O (stereo partly specified),·,·,·,·,·,–
CCCCCNC(=O)C(C#N)c1nc2ccccc2nc1N1CCCC1 (stereo unspecified),–,–,–,-23.2,–,–
COc1ccc(N2C(=O)CC(Sc3nnc(-c4ccccc4)o3)C2=O)cc1 (stereo unspecified),–,–,–,-18.1,–,–
CCN(CC)c1ccc2c(C)c(-c3ccc(N)cc3)c(=O)oc2c1,–,·,·,–,–,–
CCOC(=O)C1CCN(Cc2ccc(O)c3ncccc23)CC1,–,43,–,–,–,–
COc1ccc(NC(=O)CSc2nnc(-c3cccs3)n2-c2ccccc2)cc1,–,–,–,–,–,–
Cc1ccc(S(=O)(=O)CCC(=O)OCC(=O)Nc2cc(C)on2)cc1,–,–,–,–,–,–
N#C/C(=C\c1ccc(O)c(O)c1)S(=O)(=O)c1ccccc1,–,–,–,–,–,–
Cc1ccc(C(CC(=O)c2ccco2)SCCO)cc1 (stereo unspecified),–,–,–,-1.4,–,–
COc1ccc(NS(=O)(=O)c2cc(C)ccc2NC(=O)c2cc(C)oc2C)cc1,–,90.3,–,–,–,–
Cn1c2c(c(=O)n(C)c1=O)C(c1cc3c(cc1Br)OCO3)CC(=O)N2 (stereo unspecified),–,–,–,–,31.8,–
CCOC(=O)N1CCC(NC(=O)c2ccc3c(c2)sc2nc(-c4cccc(OC)c4)cn23)CC1,–,35,–,–,–,–
Cc1nn(Cc2ccccc2Cl)c(C)c1C(=O)Nc1nnc(C2CC2)s1,–,47.3,52.4,–,–,–
O=C1OCCC1Sc1nnc(-c2ccccc2)o1 (stereo unspecified),–,–,–,–,–,–
CCc1ccc(OCc2nnc(SCC(=O)NCc3ccco3)o2)cc1,–,–,–,–,–,–
O=C(Cn1nc(C(F)(F)F)c2c1CCCC2)NCc1ccco1,–,–,–,–,–,–
O=C1C2C3C=CC(C3)C2C(=O)N1CNc1ccc(O)cc1 (stereo unspecified),–,–,–,–,–,61
Cc1cccc(C)c1NC(=O)Cn1c(=O)n(CCCC(=O)NCc2ccco2)c(=O)c2sccc21,–,–,–,–,–,–
COC(=O)c1ccccc1NC(=O)COC(=O)c1ccco1,20.9,–,–,–,–,–
COc1ccc(-c2cnn(-c3ccccc3)c2N)cc1OC,–,–,–,–,–,–
Cc1cc(C)n(-c2c(F)c(F)c(CN3CCOCC3)c(F)c2F)n1,–,–,–,-21,–,–
Cc1oc(-c2ccc(Cl)cc2)nc1CN1CCC(C(=O)N2CCN(c3ccccn3)CC2)CC1,–,–,–,–,–,–
